Article PMC7758886 (ACS Omega, 2020)

Key:
[1] = system: α1A adrenergic receptor (α1AAR); assay: FRET-based Gαq activation, α1A adrenergic receptor; assay type: cell-based; conditions: HEK293, 96-well
[2] = system: β1 adrenergic receptor (β1AR); assay: Epac-S^H187 FRET cAMP production; assay type: cell-based; conditions: HEK293, Epac-S^H187 sensor; at least three individual experiments
[3] = target: Carausius morosus allatostatin-C receptor with C-terminal EYFP (CmorAlstRC-EYFP) (Carausius morosus); assay: FRET or BRET
[4] = system: endogenous β-AR (HEK293 cells); assay: Single-cell FRET microscopy of isoprenaline-stimulated cAMP production; assay type: cell-based; conditions: 3 nM isoprenaline, continuous
Outline: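 HEK293 cells co-transfected (Effectene) with receptor and Epac-SH187 cAMP FRET sensor; medium changed 16 h post-transfection, reseeded on PLL-coated coverslips, imaged 36–48 h post-transfection. One cell per coverslip, continuously perfused with FRET buffer (HEPES, pH 7.35) and/or ligand. FRET = corrected YFP/CFP ratio, normalized to baseline; cAMP rise lowers FRET. Traces averaged over eight cells from 3 days.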

[5] = target: CmorAlstRC ΔN-term mutant (Carausius morosus)
[6] = system: CXCR4; assay: FRET-based Gαi2 activation, 96-well plate, CXCR4; assay type: cell-based; conditions: HEK293, Gαi2 FRET sensor, ± SD, three to four independent plate reader experiments

Compound: NC[C@H](O)c1ccc(O)c(O)c1 [NE, Norepinephrine]
- Gαq FRET sensor activation [1]: induced a concentration-dependent FRET decrease in the Gαq sensor
- change in FRET signal (cAMP production) [2]: decreased the FRET response (increased the cAMP level) in a NE concentration-dependent manner

Compound: human Gαi2-ECFP (from UniProt P04899 1-355) (natural protein)
- pEC50 of AST-C for the FRET change between CmorAlstRC-EYFP and Gαi2-ECFP [3]: 8.84
- tau of association (apparent, with 1 μM AST-C) [3]: 227 ms
- tau of dissociation (apparent, wash-off of 1 μM AST-C) [3]: 3.8 s

Compound: CC(C)NCC(O)c1ccc(O)c(O)c1 (centres unmarked) [Iso, isoprenaline]
- FRET response, cAMP production [4]: sharp decrease in FRET

Compound: Drosophila melanogaster pGlu AST-C peptide (DmelASTC)
- pEC50 of Gαi2 FRET sensor activation by DmelASTC, ΔN-term mutant, 96-well plates [5]: 8.47

Compound: CXCL12: agonist of CXCR4, positive control for Gαi2 activation
- pEC50, Gαi2 activation [6]: 9.49 ± 0.1
